The values that follow come from ChEMBL document CHEMBL1126928, “N-(1-arylpropionyl)-4-aryltetrahydropyridines, a new class of high-affinity selective sigma receptor ligands” (J Med Chem, 1993).

In experiment [1] the target is T1, D(2) dopamine receptor (Bos taurus, UniProt P20288). As to the kind of experiment: Inhibition of binding against Dopamine receptor D2 in bovine striatal homogenate using 200 pM [3H]- spiperone and 250 nM unlabeled ketanserin.
In experiment [2] the target is T2, Serotonin 1 (5-HT1) receptor (Rattus norvegicus) (UniProt P28564+P30940+P19327+P28565). As to the kind of experiment: Percent inhibition of binding of 3.0 nM [3H]5-HT to 5-hydroxytryptamine 1 receptor in rat caudate membranes at 10 e -5 M. The format is cell membranes. As to conditions: Membrane. The gist of the method: (§1)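 Rat caudate membranes incubated with 3.0 nM [3H]-5-HT binoxalate. Percent inhibition recorded at 10^-5 M test compound, with nonspecific binding set with 10 μM unlabeled 5-HT.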

Experiment [3] has as its target T3, Serotonin 2 (5-HT2) receptor (Rattus norvegicus) (UniProt P30994+P08909+P14842). The experiment can be described thus: Percent inhibition of binding of 1.0 nM [3H]-ketanserin to 5-hydroxytryptamine 2 receptor in rat cortical membranes at 10 e-5 M. The format is cell membranes. Particulars: Membrane. In outline: (§2)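 1.0 nM [3H]ketanserin bound to rat cortical membranes. Percent inhibition measured at 10^-5 M test compound, with nonspecific binding defined by 10 μM methysergide.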

Experiment [4] has as its target T1, D(2) dopamine receptor. The experiment can be described thus: Binding affinity against Dopamine receptor D2 in bovine striatal homogenate using 200 pM [3H]- spiperone and 250 nM unlabeled ketanserin. The gist of the method: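 Bovine striatal homogenate, run like the σ assay, with 200 pM [³H]spiperone (21.2 Ci/mmol). Incubation buffer pH 7.40 containing 250 nM ketanserin to block 5-HT2 binding. Measured by filtration and scintillation counting. Results given as IC50.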

Experiment [5] has as its target D(1A) dopamine receptor (Rattus norvegicus) (UniProt P18901). The experiment can be described thus: Binding affinity for dopamine receptor D1 in rat striatal membranes using 500 pM [3H]- SCH 23390 radioligand. The format is cell membranes. Particulars: Striatum; Membrane. In outline: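 Test compound at 10^-5 M, reported as percent inhibition of 500 pM [3H]SCH 23390 binding to rat striatal membranes. Nonspecific binding defined with 100 nM unlabeled SCH 23390.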

In experiment [6] the target is Glutamate receptor ionotropic, NMDA 2C (Rattus norvegicus) (UniProt Q00961). The experiment can be described thus: Binding affinity for Phencyclidine receptor (1 uM) using 2 nM [3H]- TCP radioligand. The gist of the method: (§3)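 Test compound at 10^-5 M, reported as percent inhibition of 2 nM [3H]TCP binding. Binding defined with 1 μM PCP.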
The target of experiment [7] is T2, Serotonin 1 (5-HT1) receptor (Rattus norvegicus). As to the kind of experiment: Percent inhibition of binding of 3.0 nM [3H]5-HT to 5-hydroxytryptamine 1 receptor in rat caudate membranes at 10 e -5 M. As to conditions: Membrane. The format is cell membranes. The gist of the method: as §1
For experiment [8], the target named is T3, Serotonin 2 (5-HT2) receptor (Rattus norvegicus). The experiment can be described thus: Percent inhibition of binding of 1.0 nM [3H]ketanserin to 5-hydroxytryptamine 2 receptor in rat cortical membranes at 10 e -5 M. The format is cell membranes. As to conditions: Membrane. The gist of the method:
as §2

Experiment [9] has as its target Glutamate receptor ionotropic, NMDA 2C (Rattus norvegicus) (UniProt Q00961). As to the kind of experiment: Binding affinity for Phencyclidine receptor (1 uM) using 2 nM [3H]- TCP radioligand. In outline:
as §3

The species entered for the next experiment is Rattus norvegicus. The experiment can be described thus: Binding affinity against Phencyclidine receptor (1 uM) using 2 nM [3H]- TCP radioligand. In outline: as §3

T1 sequence (P20288 whole entry): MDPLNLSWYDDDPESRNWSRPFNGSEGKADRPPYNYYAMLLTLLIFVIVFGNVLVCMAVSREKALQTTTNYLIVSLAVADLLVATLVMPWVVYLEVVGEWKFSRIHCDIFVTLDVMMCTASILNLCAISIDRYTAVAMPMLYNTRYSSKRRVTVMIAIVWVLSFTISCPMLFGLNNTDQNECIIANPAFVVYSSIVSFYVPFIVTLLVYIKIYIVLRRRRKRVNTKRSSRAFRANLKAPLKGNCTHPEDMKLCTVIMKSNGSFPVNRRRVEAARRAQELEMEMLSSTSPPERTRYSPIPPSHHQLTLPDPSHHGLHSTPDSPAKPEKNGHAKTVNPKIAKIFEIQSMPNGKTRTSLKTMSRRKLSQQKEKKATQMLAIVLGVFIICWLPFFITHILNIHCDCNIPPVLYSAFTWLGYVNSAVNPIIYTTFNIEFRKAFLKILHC
D(1A) dopamine receptor (Rattus norvegicus), sequence (P18901 whole entry): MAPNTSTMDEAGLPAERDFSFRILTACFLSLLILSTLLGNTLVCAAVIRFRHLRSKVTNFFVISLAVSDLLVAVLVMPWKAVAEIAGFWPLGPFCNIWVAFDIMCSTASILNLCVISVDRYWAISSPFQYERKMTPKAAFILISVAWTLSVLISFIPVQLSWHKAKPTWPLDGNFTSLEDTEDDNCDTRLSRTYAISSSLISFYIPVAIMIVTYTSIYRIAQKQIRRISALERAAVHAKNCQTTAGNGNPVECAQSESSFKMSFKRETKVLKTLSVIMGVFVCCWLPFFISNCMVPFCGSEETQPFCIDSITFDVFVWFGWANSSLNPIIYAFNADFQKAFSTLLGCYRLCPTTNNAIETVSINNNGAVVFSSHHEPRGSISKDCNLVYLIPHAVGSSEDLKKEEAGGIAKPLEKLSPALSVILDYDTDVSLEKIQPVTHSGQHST
T3 sequence (P08909 whole entry, looked up): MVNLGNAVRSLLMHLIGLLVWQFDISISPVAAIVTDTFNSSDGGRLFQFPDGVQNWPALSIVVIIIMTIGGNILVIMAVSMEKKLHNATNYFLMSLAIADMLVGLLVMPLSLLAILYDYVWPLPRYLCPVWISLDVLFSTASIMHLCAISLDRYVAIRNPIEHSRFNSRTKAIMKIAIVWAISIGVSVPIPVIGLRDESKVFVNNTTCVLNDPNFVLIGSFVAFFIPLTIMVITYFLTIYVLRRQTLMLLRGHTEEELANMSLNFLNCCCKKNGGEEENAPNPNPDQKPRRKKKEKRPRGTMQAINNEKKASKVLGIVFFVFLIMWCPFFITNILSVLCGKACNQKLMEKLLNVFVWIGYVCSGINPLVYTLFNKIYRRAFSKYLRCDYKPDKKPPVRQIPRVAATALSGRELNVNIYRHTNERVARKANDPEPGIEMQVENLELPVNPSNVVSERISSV
T3 sequence (P14842 whole entry, looked up): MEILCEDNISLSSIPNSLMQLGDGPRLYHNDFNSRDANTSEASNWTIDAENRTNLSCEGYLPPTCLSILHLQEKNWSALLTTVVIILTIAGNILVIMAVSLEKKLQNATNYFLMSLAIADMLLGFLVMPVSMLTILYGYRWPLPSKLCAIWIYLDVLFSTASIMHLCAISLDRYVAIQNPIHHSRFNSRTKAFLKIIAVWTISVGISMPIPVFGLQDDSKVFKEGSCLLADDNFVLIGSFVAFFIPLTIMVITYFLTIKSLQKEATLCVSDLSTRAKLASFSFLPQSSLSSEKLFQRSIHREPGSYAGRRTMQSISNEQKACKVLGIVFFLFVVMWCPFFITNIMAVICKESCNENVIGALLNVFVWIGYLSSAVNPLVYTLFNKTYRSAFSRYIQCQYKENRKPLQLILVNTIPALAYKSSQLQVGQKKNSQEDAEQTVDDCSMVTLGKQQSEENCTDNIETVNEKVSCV
T3 sequence (P30994 whole entry, looked up): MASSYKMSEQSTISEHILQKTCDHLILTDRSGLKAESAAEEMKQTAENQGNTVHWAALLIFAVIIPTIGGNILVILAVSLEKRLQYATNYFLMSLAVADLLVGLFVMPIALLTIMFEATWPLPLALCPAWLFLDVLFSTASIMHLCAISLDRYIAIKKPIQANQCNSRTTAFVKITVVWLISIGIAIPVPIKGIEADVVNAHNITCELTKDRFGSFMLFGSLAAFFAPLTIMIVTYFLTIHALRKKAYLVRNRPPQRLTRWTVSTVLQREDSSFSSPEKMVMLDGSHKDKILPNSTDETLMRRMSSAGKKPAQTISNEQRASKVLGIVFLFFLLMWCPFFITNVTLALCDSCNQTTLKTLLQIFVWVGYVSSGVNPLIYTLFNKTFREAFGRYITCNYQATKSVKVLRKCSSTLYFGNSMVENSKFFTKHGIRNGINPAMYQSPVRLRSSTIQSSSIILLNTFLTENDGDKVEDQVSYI
Glutamate receptor ionotropic, NMDA 2C (Rattus norvegicus), sequence (Q00961 20-1237 limits assumed): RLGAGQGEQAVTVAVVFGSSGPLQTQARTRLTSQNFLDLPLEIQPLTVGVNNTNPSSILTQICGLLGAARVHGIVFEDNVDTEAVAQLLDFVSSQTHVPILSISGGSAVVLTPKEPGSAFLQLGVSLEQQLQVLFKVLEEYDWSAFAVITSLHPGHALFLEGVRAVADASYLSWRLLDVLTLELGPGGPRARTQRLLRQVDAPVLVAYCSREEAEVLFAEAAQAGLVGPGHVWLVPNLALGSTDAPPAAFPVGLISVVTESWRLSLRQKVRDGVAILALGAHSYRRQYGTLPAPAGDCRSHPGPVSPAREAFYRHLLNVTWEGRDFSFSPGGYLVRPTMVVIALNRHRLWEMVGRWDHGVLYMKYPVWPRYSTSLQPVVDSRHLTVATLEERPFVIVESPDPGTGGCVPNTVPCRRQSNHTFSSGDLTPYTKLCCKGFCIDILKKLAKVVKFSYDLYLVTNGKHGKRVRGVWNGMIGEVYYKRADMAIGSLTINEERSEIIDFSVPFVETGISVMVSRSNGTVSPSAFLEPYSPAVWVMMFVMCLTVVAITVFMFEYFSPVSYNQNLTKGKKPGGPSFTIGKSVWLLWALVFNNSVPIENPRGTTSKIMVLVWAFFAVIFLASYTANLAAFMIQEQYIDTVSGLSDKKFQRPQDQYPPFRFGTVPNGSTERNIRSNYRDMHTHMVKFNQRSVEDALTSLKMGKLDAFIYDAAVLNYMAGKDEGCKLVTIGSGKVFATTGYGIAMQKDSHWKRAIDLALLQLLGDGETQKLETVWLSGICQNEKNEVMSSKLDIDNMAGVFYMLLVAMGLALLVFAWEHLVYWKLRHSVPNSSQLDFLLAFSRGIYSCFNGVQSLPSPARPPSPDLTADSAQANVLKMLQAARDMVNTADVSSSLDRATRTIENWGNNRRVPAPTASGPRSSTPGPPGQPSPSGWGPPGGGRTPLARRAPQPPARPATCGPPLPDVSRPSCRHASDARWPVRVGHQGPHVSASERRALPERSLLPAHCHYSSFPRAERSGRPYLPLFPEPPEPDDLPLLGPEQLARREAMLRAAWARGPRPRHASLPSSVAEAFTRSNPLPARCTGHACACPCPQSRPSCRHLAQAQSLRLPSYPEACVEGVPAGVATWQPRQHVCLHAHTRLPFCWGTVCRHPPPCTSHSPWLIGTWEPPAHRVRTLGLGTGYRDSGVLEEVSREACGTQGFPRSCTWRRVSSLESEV

Broadly, the IC50 is the concentration that inhibits the measured activity by half. Higher therefore signals a need for much substance. As to `N#Cc1ccc(C(=O)CC2CCN(CC3CC3)CC2)cc1`, the IC50 at D(2) dopamine receptor [1] was over 1 µM.

In general, inhibition refers to the drop in the measured response relative to a control, in per cent. Take `O=C(CCN1CC=C(c2ccc(Cl)cc2)CC1)c1ccccc1`: the inhibition in experiment [2] amounted to 72.4%; in experiment [3] it was 96.9%. This compound gave an IC50 at D(2) dopamine receptor [4] of over 5 µM. Moreover, the Binding affinity came out at 19 in [5] and 0 in experiment [6].

On D(2) dopamine receptor [4], `O=C(CCN1CC=C(c2ccc(Cl)cc2)CC1)c1ccc(Cl)c(Cl)c1` gave an IC50 of over 5 µM.

On D(2) dopamine receptor [4], `O=C(CCN1CC=C(c2ccc(F)cc2)CC1)c1ccc(Cl)cc1` displayed an IC50 of over 15 µM.

For the compound `COc1ccc(C(=O)CCN2CC=C(c3ccc(Cl)cc3)CC2)cc1OC`, the IC50 on D(2) dopamine receptor [4] is over 5 µM.

In the case of `O=C(CCN1CC=C(c2ccc(Cl)cc2)CC1)c1ccc(F)cc1`, the IC50 at D(2) dopamine receptor [4] is over 5 µM.

The compound `O=C(CCN1CC=C(c2ccc(Cl)cc2)CC1)c1ccc(F)c(F)c1` showed a 50% inhibitory concentration (IC50) on D(2) dopamine receptor [4] of over 5 µM.

As to `O=C(CCN1CC=C(c2ccc(Cl)cc2)CC1)c1ccc(Cl)cc1`, the results for the inhibition in experiment [7] and in experiment [8] were 49.5% and 84%, respectively. Further, at D(2) dopamine receptor [4], the IC50 is over 5 µM. Also, the Binding affinity in experiment [5] was 31.6; in [9] it was 5.8.

The compound `O=C(CCN1CC=C(c2ccc(F)cc2)CC1)c1ccc(F)cc1` displayed an IC50 on D(2) dopamine receptor [4] of over 10 µM.

The compound `O=C(CCN1CC=C(c2ccc(Cl)cc2)CC1)c1ccc2c(c1)OCO2` yielded an IC50 on D(2) dopamine receptor [4] of over 5 µM.

On to `O=C(CCN1CC=C(c2ccc(F)cc2)CC1)c1ccccc1`, for which the inhibition is 64.5% in experiment [7], 94.8% in experiment [8], 23.9% in experiment [5] and 0% in the experiment listed under Rattus norvegicus. Also, at D(2) dopamine receptor [4], the IC50 is over 5 µM.

`O=C(CCN1CC=C(c2ccc(Cl)cc2)CC1)c1ccccc1F` gave an IC50 on D(2) dopamine receptor [4] of over 5 µM.

In turn, `O=C(CCN1CC=C(c2ccc(Cl)cc2)CC1)c1ccc(Br)cc1` showed an IC50 at D(2) dopamine receptor [4] of over 5 µM.

Regarding `O=C(CCN1CCC(c2ccccc2)CC1)c1ccccc1`, the IC50 on D(2) dopamine receptor [4] is over 5 µM.

`CCN(CC)CCC(=O)c1ccccc1`: on D(2) dopamine receptor [4], the IC50 was over 5 µM.

The compound `C1=C(c2ccccc2)CCNC1` returned an IC50 at D(2) dopamine receptor [4] of over 5 µM.

`Clc1ccc(C2=CCNCC2)cc1`: the half-inhibitory concentration (IC50) on D(2) dopamine receptor [4] is over 5 µM.

With `CCCN(CCC)CCC(=O)c1ccccc1`, the IC50 at D(2) dopamine receptor [4] is over 5 µM.

On D(2) dopamine receptor [4], `c1ccc(CCCCN2CCC(c3ccccc3)CC2)cc1` registered an IC50 of 0.335 µM.

At D(2) dopamine receptor [4], `O=C(CCN1CC=C(c2ccc(F)cc2)CC1)c1ccc(Br)cc1` yielded an IC50 of over 13 µM.

For `O=C(CCN1CC=C(c2ccccc2)CC1)c1ccccc1`, the IC50 on D(2) dopamine receptor [4] was over 5 µM.

`CN(C)CCC(=O)c1ccccc1` gave an IC50 on D(2) dopamine receptor [4] of over 5 µM.
